# Shown are actives, neighbours in structure and some others; about 2.9% of the full set was active somewhere.
# SIRT5 block: inhibitors of human sirtuin-5 desuccinylase; Q9NXA8; Purified SirT5, succinyl-peptide AMC, trypsin-coupled fluorescence; inhibition, % at 15 µM; actives 1.1% (n = 330,000); in the data active = inhibition above about 15%; inconclusive = no clear call, values can overlap the other calls
# E-sel inducer: induces E-selectin expression in human endothelial cells. actives 0.37% (n = 260,000). P16581. activation, % at 7.58 µM. HUVEC E-selectin immunofluorescence imaging; normalized: neutral wells 0, TNF-alpha wells 100;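 active = mean E-selectin-positive cell signal at least 10% of the positive control, reached in at least 60% of replicates, without over 20% cell loss; inconclusive = no rule given, readout overlaps actives, possibly toxicity-flagged; inactive = the rest, including those meeting only one limit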
#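 material = human umbilical vein endothelial cells (HUVEC), E-selectin induction | quantity = 3,000 cells/well | medium = EGM-2 growth medium on 0.1% gelatin-coated wells | technique = immunofluorescence imaging | read-out basis = % PE-positive cells | control set = TNF-alpha positive control, DMSO neutral control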
# DENV2 CPE rescue: inhibitors of DENV2 cytopathic effect. DENV2-infected cells, cytopathic effect rescue, plate reader. CPE inhibition, % at 9.99 µM. AID 651640. actives 1.7% (n = 350,000); in the data active = CPE inhibition above about 20%, passing the limit was not always enough; inconclusive = no clear call, values can overlap the other calls; tested in BHK-21 cells;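 also: 0% = median of neutral control wells and 100% = median of positive control wells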
# The depositor's hits bear a star; u = inconclusive; x = no result given.
SMILES,SIRT5 block,E-sel inducer,DENV2 CPE rescue
O=C1Cc2cccc(=O)c(O)c2C(=O)O1,4.6,-0.1,0.2
COCCNc1ncnc2c1ncn2[C@H]1CN(Cc2ccc(F)cc2)C[C@@H](CO)O1,x,0.0,40.3*
Cc1cc(C(=O)CSc2nnnn2C)c(C)n1C1CC1,1.2,x,7.2
CCc1cccc(C)c1NC(=O)CCCn1c(=O)c2cccn2c2cccnc21,-2.6,-0.1,6.5
COc1ccc(C(=O)c2cc3ccc(O)cc3oc2=O)cc1,14.9,x,x
CCCCCC(=O)Nc1cccc(C2=NOC3(C2)C[C@H](C(N)=O)N(C(=O)c2ccccc2)C3)c1 (some centres undefined),x,0.0,x
CCCNC(=O)Cc1ccsc1,x,-0.6,x
CCOc1ccccc1C=C1SC(=S)NC1=O,-1.8,-0.2,34.9*
CCCC#Cc1ccc([C@@H]2[C@H]3CN(C(=O)Nc4ccc(F)cc4)CC(=O)N3[C@H]2CO)cc1,0.5,0.7,41.6*
CCS(=O)(=O)N1CC2(C1)[C@H](c1ccccc1)[C@@H](CO)N2Cc1ccccn1,1.6,-0.1,-1.4
C=CCN1C(=O)C(=Cc2ccc3c(c2)CCC3)SC1=S,-2.0,0.0,-10.2
O=C(C[C@@H]1CC[C@@H](NC(=O)c2ccccn2)[C@@H](CO)O1)NCc1cccc(F)c1,-1.2,-0.1,x
CC(C)[C@H](NC(=O)c1cccs1)C(=O)N1CCC[C@H]1C(=O)NCc1ccccc1,-0.3,2.0,26.2*
OCC1(Cc2ccccc2)CCN(Cc2ccccn2)CC1,0.4,x,-7.6
Cc1ccc(S(=O)(=O)Nc2ccc3c(c2)C(=O)N([C@H](C)CO)C[C@@H](C)[C@H](CN(C)S(=O)(=O)c2ccccc2)OCCCC[C@H](C)O3)cc1,10.0,0.1,16.2
Cc1ccc(S(=O)(=O)Nc2ccc3c(c2)C(=O)N([C@@H](C)CO)C[C@@H](C)[C@H](CN(C)C(=O)NC2CCCCC2)O3)cc1,-4.1,-0.7,-4.4
O=C(C[C@H]1C[C@@H]2c3cc(NS(=O)(=O)c4ccc(F)cc4)ccc3O[C@@H]2[C@H](CO)O1)N1CCc2ccccc2C1,1.6,0.9,-3.1
O=C(Nc1cccc(Cl)c1)c1cc2c(=O)n3ccccc3nc2s1,0.4,-0.3,5.5
CC1=Nc2ccccc2/C1=C/c1sc(=S)n(-c2cccc(C(=O)O)c2)c1O,16.9*,-0.1,-1.0
C[C@H](CO)N1C[C@H](C)[C@H](CN(C)S(=O)(=O)c2ccccc2)Oc2c(NC(=O)C3CCOCC3)cccc2C1=O,10.2,31.3*,-16.3
O=C(Cc1ccccn1)NCC[C@H]1CC[C@@H](NC(=O)c2ccccc2F)[C@@H](CO)O1,1.2,-0.4,40.2*
COc1ccc(NC(=O)N(C)C[C@H]2Oc3c(NS(=O)(=O)c4ccc(C)cc4)cccc3C(=O)N([C@@H](C)CO)C[C@H]2C)cc1,3.2,0.0,13.2
C[C@H](CO)N1C[C@H](C)[C@@H](CN(C)Cc2ccc(C(=O)O)cc2)Oc2ccc(NC(=O)Nc3cccc4ccccc34)cc2CC1=O,2.9,-0.2,76.5*
Cc1nn(-c2ccccc2)c(Cl)c1/C=N/Nc1nc2ccccc2[nH]1,-2.3,x,4.7
CCN1CSC(=S)N(Cc2ccccc2)C1,-5.7,1.6,-6.4
SMILES,SIRT5 block,E-sel inducer,DENV2 CPE rescue
CCCC#Cc1ccc2c(c1)O[C@@H](CN(C)S(=O)(=O)c1cccc(F)c1)[C@H](C)CN([C@H](C)CO)S2(=O)=O,0.8,-0.3,5.9
C[C@H](CO)N1C[C@H](C)[C@@H](CN(C)Cc2ccc3c(c2)OCO3)OCCCC[C@H](C)Oc2ccc(NS(=O)(=O)c3cccs3)cc2C1=O,x,0.1,-6.1
COc1ccc2c3c(n(C)c2c1)[C@H](CO)NCC31CN(C(=O)c2ccc(F)cc2)C1,x,-0.4,69.2*
COc1ccccc1OCCSc1nc2ccccc2n1CC(O)CO (centres undefined),18.5*,x,-4.9
Brc1ccc(/C=N/Nc2nncc(-c3ccccc3)n2)o1,-5.6,9.2,-3.5
O=C(NCC1CCCO1)C1CCCN(S(=O)(=O)c2ccc(Cl)cc2)C1 (centres undefined),1.5,0.0,2.9
O=C(c1cccnc1)N1CC2(C1)[C@H](c1ccccc1)[C@@H](CO)N2Cc1ccccc1,-0.2,0.0,108.0*
CC(C)NC(=O)N(C)C[C@@H]1OCCCC[C@@H](C)Oc2ccc(NC(=O)Nc3ccc(F)cc3)cc2C(=O)N([C@H](C)CO)C[C@H]1C,2.0,-0.1,1.6
